# Reference: ChEMBL document CHEMBL3108694, “Development of novel dual binders as potent, selective, and orally bioavailable tankyrase inhibitors” (J Med Chem, 2013)
# Key:
# [1] = Inhibition of TNKS in human SW480 cells assessed as degradation of total pool of beta-catenin after 40 to 48 hrs; assay type: cell-based
# How it was run: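 SW480 cells were seeded at 10 000/well in MEMα with 10% HI FBS, GlutaMAX, pyruvate and 10 mM HEPES. They were treated with a 10-point, 3-fold dilution series at 0.1% final DMSO for 40–48 h at 37 °C, then lysed. Total β-catenin was measured by MSD sandwich immunoassay (polyclonal capture, SULFO-TAG mAb detection).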
# [2] = target: T1, Poly [ADP-ribose] polymerase tankyrase-1 (Homo sapiens, UniProt O95271); assay: Inhibition of 6x-His-tagged TNKS1 (unknown origin) after 60 mins
# T1 sequence (O95271 whole entry): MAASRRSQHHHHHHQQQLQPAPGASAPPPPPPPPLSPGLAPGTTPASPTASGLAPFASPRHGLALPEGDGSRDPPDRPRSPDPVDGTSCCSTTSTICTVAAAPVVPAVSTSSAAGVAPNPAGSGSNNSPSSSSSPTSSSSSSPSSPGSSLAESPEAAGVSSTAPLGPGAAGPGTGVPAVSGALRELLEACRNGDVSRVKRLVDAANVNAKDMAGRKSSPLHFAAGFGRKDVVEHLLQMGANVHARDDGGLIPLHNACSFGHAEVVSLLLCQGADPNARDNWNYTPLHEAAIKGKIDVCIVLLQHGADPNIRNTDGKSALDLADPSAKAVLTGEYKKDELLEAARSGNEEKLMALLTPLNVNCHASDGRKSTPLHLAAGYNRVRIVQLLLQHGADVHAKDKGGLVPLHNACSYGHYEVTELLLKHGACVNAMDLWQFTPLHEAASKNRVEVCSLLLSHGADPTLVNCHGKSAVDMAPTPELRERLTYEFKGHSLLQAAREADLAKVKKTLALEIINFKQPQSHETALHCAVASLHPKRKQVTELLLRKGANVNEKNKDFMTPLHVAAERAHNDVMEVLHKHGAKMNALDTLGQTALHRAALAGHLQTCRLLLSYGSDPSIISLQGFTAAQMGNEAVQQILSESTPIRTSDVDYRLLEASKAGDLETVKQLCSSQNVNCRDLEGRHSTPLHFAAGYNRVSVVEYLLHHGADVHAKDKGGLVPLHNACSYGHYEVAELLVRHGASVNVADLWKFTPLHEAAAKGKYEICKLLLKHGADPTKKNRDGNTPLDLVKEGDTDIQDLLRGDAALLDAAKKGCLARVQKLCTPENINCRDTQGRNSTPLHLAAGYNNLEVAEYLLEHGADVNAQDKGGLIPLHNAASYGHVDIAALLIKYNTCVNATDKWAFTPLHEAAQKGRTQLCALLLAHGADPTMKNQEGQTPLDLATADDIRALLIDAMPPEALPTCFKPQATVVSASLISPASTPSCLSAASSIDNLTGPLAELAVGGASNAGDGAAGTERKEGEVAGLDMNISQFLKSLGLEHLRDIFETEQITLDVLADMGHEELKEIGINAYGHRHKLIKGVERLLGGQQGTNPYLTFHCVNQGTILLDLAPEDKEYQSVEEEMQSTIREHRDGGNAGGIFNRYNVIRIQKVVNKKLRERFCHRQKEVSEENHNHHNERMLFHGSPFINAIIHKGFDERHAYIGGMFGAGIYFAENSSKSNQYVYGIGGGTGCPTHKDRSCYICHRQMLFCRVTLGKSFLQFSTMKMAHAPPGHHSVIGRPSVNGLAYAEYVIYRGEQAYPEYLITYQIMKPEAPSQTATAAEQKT
# [3] = Half life in CD-1 mouse plasma at 1 uM by LC-MS/MS analysis; assay type: ADME, cell-free
# How it was run: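 Lithium-heparinized CD-1 mouse plasma was spiked with 1 μM substrate and incubated at 37 °C for 3 h, sampling at 0, 0.167, 1, 2 and 3 h (n = 2). Samples underwent acetonitrile protein precipitation with tolbutamide as internal standard. Analysis was by reversed-phase UPLC-ESI-MS/MS in MRM mode.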
# [4] = Intrinsic clearance in rat liver microsomes at 1 uM after 30 mins; assay type: ADME; details: read-out: CLH
# How it was run: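 Substrate depletion in rat liver microsomes: 0.25 mg protein/mL, 1 mM NADPH and 2 mM MgCl2 in 50 mM potassium phosphate, pH 7.4, prewarmed to 37 °C. Test compound was added to a final 1 μM, and parent loss was measured after 30 min at 37 °C.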
# [5] = Solubility in fasted state simulated intestinal fluid at pH 6.8; assay type: ADME
# [6] = Tmax in CD-1 mouse at 30 mg/kg, po; assay type: ADME, organism-based; set-up: dose 30 mg/kg, route oral; details: in vivo
# How it was run: (§1)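 Male CD-1 mice given a single oral dose of 30 mg/kg. Vehicle was 10% Pluronic F68, 30% HPBCD and 60% water, pH adjusted to 10.0 with NaOH for most compounds or to 2.5 with methanesulfonic acid for one. Mean plasma PK parameters were reported.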
# [7] = Cmax in CD-1 mouse at 30 mg/kg, po; assay type: ADME, organism-based; set-up: dose 30 mg/kg, route oral; details: in vivo; how it was run: as §1
# [8] = Inhibition of TNKS in human SW480 cells assessed as accumulation of axin-2 into cytoplasmic foci after 24 hrs by Hoechst dye-based assay; details: SW480, 24 h
# [9] = AUC (0 to infinity) in CD-1 mouse at 30 mg/kg, po; assay type: ADME, organism-based; set-up: time infinity, dose 30 mg/kg, route oral; details: plasma; how it was run: as §1
# [10] = Inhibition of TNKS in human DLD1 cells expressing APC mutant assessed as inhibition of super-Topflash reporter gene transcription after 40 to 48 hrs by dual-glo luciferase reporter gene assay; assay type: cell-based; details: DLD-1
# How it was run: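 DLD-1 cells carried an 8× TCF-driven firefly luciferase and an EF1a-driven Renilla luciferase, and were seeded at 10 000/well in RPMI with 10% FBS without antibiotics. A 10-point, 3-fold dilution series starting at 10 μM was applied for 40–48 h at 37 °C. Firefly and Renilla activities were read with Dual-Glo reagents.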
# [11] = Fraction unbound in mouse plasma at 5 uM after 5 hrs by equilibrium dialysis method; assay type: ADME, cell-free
# How it was run: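 Mouse plasma was spiked to a final 5 μM and equilibrium-dialyzed against plasma water (ultrafiltrate) for 5 h at 37 °C in a CO2 incubator, using a rapid equilibrium dialysis device. Fraction unbound was determined in duplicate.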
Structure (SMILES),IC50 [1] [nM],IC50 [2] [nM],microsomal CLint at 1 µM [4] [µL/min/mg],other results
O=C(CCSc1nc2ccccc2c(=O)[nH]1)N[C@H]1CC[C@H](Oc2ccc(Cl)cc2)CC1,20,–,–,–
O=C(CCc1nc2ccccc2c(=O)[nH]1)Nc1ccc(-c2nc(-c3ccccc3)c[nH]2)cc1,–,> 46000,–,–
COc1ccccc1NC(=O)[C@H]1CC[C@H](NC(=O)CCc2nc3ccccc3c(=O)[nH]2)CC1,300,31,–,half-life at 1 µM [3]: > 16.7 h
COc1cccc(C)c1NC(=O)c1ccc(NC(=O)CCc2nc3ccccc3c(=O)[nH]2)cc1,–,1750,–,half-life at 1 µM [3]: 4.5 h
COc1ccccc1N(C)C(=O)c1ccc(NC(=O)CCc2nc3ccccc3c(=O)[nH]2)cc1,5680,400,–,half-life at 1 µM [3]: 0.633 h
O=C(CCc1nc2ccccc2c(=O)[nH]1)Nc1ccc(-c2csc(-c3ccccc3)n2)cc1,–,> 46000,–,–
O=C(CCc1nc2c(c(=O)[nH]1)CCCN2)N[C@H]1CC[C@H](c2nnc(-c3ccccc3)o2)CC1,1020,–,< 14,–
COc1ccccc1NC(=O)c1ccc(NC(=O)CCc2nc3ccccc3c(=O)[nH]2)cc1C,3090,210,–,half-life at 1 µM [3]: 0.717 h
O=C(CCSc1nc2ccccc2c(=O)[nH]1)N[C@H]1CC[C@H](Oc2ccc(F)cc2)CC1,16.7,–,–,–
O=C(CSc1nc2ccccc2c(=O)[nH]1)N[C@H]1CC[C@H](c2nnc(-c3ccccc3)o2)CC1,91,–,20,solubility [5]: 1 µg/mL
Cc1ccnc2c(NC(=O)c3ccc(N4C(=O)[C@@H]5[C@H](C4=O)[C@@H]4C=C[C@H]5C4)cc3)cccc12,–,160,–,–
O=C(CCSc1nccc(=O)[nH]1)N[C@H]1CC[C@H](c2nnc(-c3ccccc3)o2)CC1,2130,–,< 14,solubility [5]: 53 µg/mL
O=C(C[C@H]1CCCN1Cc1nc2ccccc2c(=O)[nH]1)N[C@H]1CC[C@H](c2nnc(-c3ccccc3)o2)CC1,500,–,> 399,solubility [5]: 42 µg/mL
O=C(CCCSc1nc2ccccc2c(=O)[nH]1)N[C@H]1CC[C@H](c2nnc(-c3ccccc3)o2)CC1,100,–,159,solubility [5]: 1 µg/mL
N#Cc1cccc(O[C@H]2CC[C@H](NC(=O)CCSc3nc4ccccc4c(=O)[nH]3)CC2)c1,47.8,–,–,–
O=C(CCSc1nc2ccccc2c(=O)[nH]1)N[C@H]1CC[C@H](Oc2ccccn2)CC1,15.4,–,–,–

Structure (SMILES),IC50 [1] [nM],IC50 [2] [nM],microsomal CLint at 1 µM [4] [µL/min/mg],other results
O=C(CCc1nc2ccccc2c(=O)[nH]1)Nc1ccc(-c2nc(-c3ccccc3)no2)cc1,–,> 46000,–,–
N#Cc1cc(O[C@H]2CC[C@H](NC(=O)CCSc3nc4ccccc4c(=O)[nH]3)CC2)ccc1Cl,24.2,–,–,–
COc1ccccc1NC(=O)[C@H]1CC[C@@H](NC(=O)CCc2nc3ccccc3c(=O)[nH]2)CC1,–,7460,–,half-life at 1 µM [3]: > 16.7 h
COc1ccccc1NS(=O)(=O)c1ccc(NC(=O)CCc2nc3ccccc3c(=O)[nH]2)cc1,–,> 46000,–,–
O=C(N[C@H]1CC[C@H](c2nnc(-c3ccccc3)o2)CC1)[C@@H]1CCCN(Cc2nc3ccccc3c(=O)[nH]2)C1,1170,–,206,solubility [5]: 43 µg/mL
O=C(CCCc1nc2ccccc2c(=O)[nH]1)N[C@H]1CC[C@H](c2nnc(-c3ccccc3)o2)CC1,17,–,20,solubility [5]: 11 µg/mL
O=C(CCc1nc2ncccc2c(=O)[nH]1)N[C@H]1CC[C@H](c2nnc(-c3ccccc3)o2)CC1,1950,–,24,–
Cn1c(-c2ccc(NC(=O)CCc3nc4ccccc4c(=O)[nH]3)cc2)nc2ccccc21,> 10000,1090,–,half-life at 1 µM [3]: > 8.33 h
O=C(CCc1nc2ccccc2c(=O)[nH]1)Nc1ccc(-c2c[nH]c(-c3ccccc3)n2)cc1,> 10000,640,–,half-life at 1 µM [3]: 0.883 h
O=C(CCSc1nc2c(c(=O)[nH]1)CCCC2)N[C@H]1CC[C@H](c2nnc(-c3ccccc3)o2)CC1,11,–,60,"Tmax [6]: 3.23 h; Cmax [7]: 3.6 µM; EC50 [8]: 14 nM; AUC(0-inf) [9]: 5.3 µM·h; solubility [5]: 8 µg/mL; IC50 [10]: 1.3 nM; fraction unbound at 5 h, 5 µM [11]: 0.012"
O=C(CCc1nc2ccccc2c(=O)[nH]1)Nc1ccc(-c2nnc(-c3ccccc3)o2)cc1,410,–,–,half-life at 1 µM [3]: 2.03 h; EC50 [8]: 2450 nM
O=C(CCc1nc2ccccc2c(=O)[nH]1)Nc1ccc(-c2nc3ccccc3o2)cc1,7720,860,–,–
O=C(CCc1nc2ccccc2c(=O)[nH]1)N[C@H]1CC[C@H](c2nnc(-c3ccccc3)o2)CC1,80,–,< 14,half-life at 1 µM [3]: > 8.33 h; EC50 [8]: 640 nM; solubility [5]: 16.2 µg/mL
N#Cc1ccc(O[C@H]2CC[C@H](NC(=O)CCSc3nc4ccccc4c(=O)[nH]3)CC2)cc1Cl,8.1,–,–,"Tmax [6]: 1.58 h; Cmax [7]: 15.1 µM; EC50 [8]: 8.4 nM; AUC(0-inf) [9]: 100 µM·h; IC50 [10]: 1.1 nM; fraction unbound at 5 h, 5 µM [11]: 0.002"
O=C(CCSc1nc2ccccc2c(=O)[nH]1)N[C@H]1CC[C@H](Oc2cccc(Cl)c2)CC1,120,–,–,–
